From paper PMC10653054 (ACS Omega, 2023)

Assays:
[1] = tested on: normal human dermal fibroblast (HDF) cells; test: MTT cytotoxicity assay, normal HDF cells; type: cell-based; conditions: 48 h, read-out: In vitro antiproliferative effects (IC50) HDF
Procedure, shortened: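 Cells came from the National Cell Bank of Iran and were grown in RPMI-1640 or DMEM with 10% FBS at 37 °C, 5% CO2 and 100% humidity. Test compounds in 0.1% DMSO (n = 3) were incubated 48 h, then MTT for 3 h, with formazan OD read at 570 nm. Controls were 0.1% DMSO (negative) and etoposide (positive). IC50 came from dose–response curves, mean ± SE of at least three independent experiments.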

[2] = tested on: caspase-3, cleaved-caspase-3, pro-caspase-3 in Panc-1 cells; test: Western blot analysis of caspase-3 proteins; type: cell-based, human; conditions: Panc-1, IC50 concentration, 48 h
Procedure, shortened: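 Panc-1 cells were exposed to test compound and harvested after 48 h. Lysates were prepared in lysis buffer, and protein was quantified by Bradford assay. Proteins were separated on 15% SDS-PAGE, transferred to PVDF and probed with primary and secondary antibodies. β-actin was the loading control. Bands were detected by chemiluminescence and imaged.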

Panc-1 cells [3] = test: Annexin V-FITC/PI dual staining flow cytometry apoptosis assay; type: cell-based, human; conditions: Panc-1, treated at IC50 concentration, 48 h
Procedure, shortened: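 Panc-1 cells were seeded, held overnight at 37 °C under 5% CO2, then exposed to test compound for 48 h. Untreated cells were the negative control. Cells were trypsinized, washed twice in PBS, pelleted at 1200 rpm and resuspended in binding buffer. Labelled annexin V and propidium iodide were added, and cells were incubated 15 min at room temperature in the dark. Flow cytometry followed.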

Panc-1 cells [4] = test: Cell cycle analysis by PI staining flow cytometry; type: cell-based, human; conditions: Panc-1, IC50 concentration, 48 h; control 1.82%

SMILES	IC50 [1] [µM]	other results
O=c1[nH]nc(O)c2c(-c3cccc(Br)c3)c3n(c12)CCn1cccc1-3 [7k, 12-(3-Bromophenyl)-11-hydroxy-5,6-dihydropyrrolo[2″,1″:3′,4′]pyrazino[1′,2′:1,5]pyrrolo [2,3-d]pyridazin-8(9H)-one]	> 100	
O=c1[nH]nc(O)c2c(-c3ccc(Br)cc3)c3n(c12)CCn1cccc1-3 [7l, 12-(4-Bromophenyl)-11-hydroxy-5,6-dihydropyrrolo[2″,1″:3′,4′]pyrazino[1′,2′:1,5] pyrrolo[2,3-d]pyridazin-8(9H)-one]	> 100	
O=c1[nH]nc(O)c2c(-c3cccc([N+](=O)[O-])c3)c3n(c12)CCn1cccc1-3 [7m, 11-Hydroxy-12-(3-nitrophenyl)-5,6-dihydropyrrolo[2″,1″:3′,4′]pyrazino[1′,2′:1,5] pyrrolo[2,3-d]pyridazin-8(9H)-one]	> 100	caspase-3 protein level [2]: downregulation; pro-caspase-3 protein level [2]: remained unchanged; necrosis (Q1) (Panc-1 cells [3]; control 0.586): 0.851%; early apoptosis (Q3) (Panc-1 cells [3]; control 4.12): 5.56%; late apoptosis (Q2) (Panc-1 cells [3]; control 4.12): 5.45%; live cells (Q4) (Panc-1 cells [3]; control 91.2): 88.1%; cell apoptosis (total apoptotic cells) (Panc-1 cells [3]; untreated cells 8.24%): 11.01%; proportion of cells in the sub-G1 phase (Panc-1 cells [4]): 5.47%
O=c1[nH]nc(O)c2c(-c3ccc([N+](=O)[O-])cc3)c3n(c12)CCn1cccc1-3 [7n, 11-Hydroxy-12-(4-nitrophenyl)-5,6-dihydropyrrolo[2″,1″:3′,4′]pyrazino[1′,2′:1,5] pyrrolo[2,3-d]pyridazin-8(9H)-one]	> 100	
COc1cc(-c2c3n(c4c(=O)[nH]nc(O)c24)CCn2cccc2-3)ccc1O [7o, 11-Hydroxy-12-(4-hydroxy-3-methoxyphenyl)-5,6-dihydropyrrolo[2″,1″:3′,4′]pyrazino [1′,2′:1,5]pyrrolo[2,3-d]pyridazin-8(9H)-one]	> 100	
O=c1[nH]nc(O)c2c(-c3ccc(Cl)cc3Cl)c3n(c12)CCn1cccc1-3 [7p, 12-(2,4-Dichlorophenyl)-11-hydroxy-5,6-dihydropyrrolo[2″,1″:3′,4′]pyrazino [1′,2′:1,5]pyrrolo[2,3-d]pyridazin-8(9H)-one]	> 100	
COc1cc(-c2c3n(c4c(=O)[nH]nc(O)c24)CCn2cccc2-3)cc(OC)c1OC [7q, 11-Hydroxy-12-(3,4,5-trimethoxyphenyl)-5,6-dihydropyrrolo[2″,1″:3′,4′]pyrazino [1′,2′:1,5]pyrrolo[2,3-d]pyridazin-8(9H)-one]	> 100	
COc1cc([C@@H]2c3cc4c(cc3[C@@H](O[C@@H]3O[C@@H]5CO[C@@H](C)O[C@H]5[C@H](O)[C@H]3O)[C@H]3COC(=O)[C@H]23)OCO4)cc(OC)c1O [etoposide, reference compound]	> 100	
